The text below walks through data of ChEMBL document CHEMBL5661970 (Cancer Res, 2006).

pIC50: −log10 of the molar value. Activity calls are given as the source filed them.

Series [1] deals with Platelet-derived growth factor receptor beta (Homo sapiens, UniProt P09619). Description: Inhibition of PDGFR-beta phosphorylation in serum starved human NHDF cells incubated for 1 hr by immunoblotting analysis. The format is cell-based. The method in brief: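 Cells starved overnight in basic medium with 0.5% FBS, incubated 1 h with compound or 0.1% DMSO, then stimulated with human recombinant ligand for 5 min at 37°C. Lysates immunoprecipitated with receptor antibody and immunoblotted for phosphotyrosine. IC50 from nonlinear regression of percentage inhibition (n = 4).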

Series [2] can be described thus: Half life in F344/N JcL-rnu athymic rat at 1 mg/kg, po measured upto 72 hrs by HPLC-MS/MS analysis. It is filed as ADME, organism-based. The following applies: in vivo. In outline:
(§1)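 Female F344/N JcL-rnu rats, four per group, single p.o. dose suspended in 0.5% methyl cellulose. Tail-vein blood sampled at set times to 72 h. Serum spiked with internal standard, deproteinated with acetonitrile, analysed by HPLC-MS/MS. Parameters derived by noncompartmental analysis.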

Series [3] has as its system OVCAR-3. Nature of the series: Antitumor activity against human OVCAR-3 cells xenografted in gamma-irradiation induced RH-rnu/rnu athymic rat assessed as tumor growth inhibition at 1.0 mg/kg, po administered once daily for 2 weeks and measured on day 14 relative to control. It is filed as functional. The following applies: OVCAR-3, light or radiation study, 336 h, read-out: TGI. The method in brief: (§2)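 Rats were γ-irradiated with 7 Gy whole body, and 24 h later received s.c. tumor cells. Fragments (20-30 mg) from ~1,500 mm3 tumors were then implanted s.c. into irradiated athymic rats. Oral dosing at 0.2 or 1 mg/kg or vehicle ran once daily for 2 weeks from day 0. Tumors were measured with calipers twice weekly (length×width²×0.5). TGI% was taken versus vehicle on day 14 (BxPC-3: day 13), with an unpaired t test on RTV.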
On the technique in general: Xenograft models place foreign cells or tissue in a host animal.

Series [4] relates to Calu-6. Description: Antitumor activity against human Calu-6 cells xenografted in RH-rnu/rnu athymic rat assessed as tumor growth inhibition at 0.2 mg/kg, po administered once daily for 6 to 21 days by DCE-MRI analysis. It is filed as functional, organism-based. Conditions: time 6-21 day. In outline:
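Calu-6 tumor-bearing athymic rats were randomized at 274-287 mm3 and dosed orally at 0.2 or 1.0 mg/kg or vehicle once daily on days 0-13. Tumor growth was followed by T2-weighted MRI at 1.5 T through day 21.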

In series [5] the test system is A549. Description: Antitumor activity against human A549 cells xenografted in F344/N Jcl-rnu athymic rat assessed as reduction in number of CD31-positive cells in viable regions of tumor at 1.0 mg/kg, po administered once daily for 7 days by immunofluorescence staining analysis relative to control. The following applies: time 7 day.
The nature of series [6]: Tmax in F344/N JcL-rnu athymic rat at 5 mg/kg, po measured upto 72 hrs by HPLC-MS/MS analysis. The format is ADME, organism-based. The following applies: in vivo. The method in brief:
as §1

The nature of series [7]: Tmax in F344/N JcL-rnu athymic rat at 0.2 mg/kg, po measured upto 72 hrs by HPLC-MS/MS analysis. It is filed as ADME, organism-based. Conditions: in vivo. In outline: as §1
Series [8] relates to DU-145. Nature of the series: Antitumor activity against human DU-145 cells xenografted in gamma-irradiation induced RH-rnu/rnu athymic rat assessed as tumor growth inhibition at 1.0 mg/kg, po administered once daily for 2 weeks and measured on day 14 relative to control. It is filed as functional. Conditions: DU-145, light or radiation study, 336 h, read-out: TGI. The method in brief:
as §2

For series [9], the system named is Calu-6. Nature of the series: Antitumor activity against human Calu-6 cells xenografted in RH-rnu/rnu athymic rat assessed as increased pericyte coverage at 1 mg/kg, po administered for 14 days by immunofluorescence staining analysis relative to control. It is filed as functional. Conditions: time 14 day. In outline:
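Calu-6 xenografted athymic rats were randomized at 273-275 mm3 and dosed orally for 2 weeks. Paraffin sections were double-stained with anti-CD31 and Cy3-anti-α-smooth muscle actin. Pericyte-associated endothelial cells were counted in six fields per tumor, with six tumors per group and Dunnett's test.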

Series [10] concerns Calu-6. Nature of the series: Antitumor activity against human Calu-6 cells xenografted in gamma-irradiation induced RH-rnu/rnu athymic rat assessed as tumor growth inhibition at 1.0 mg/kg, po administered once daily for 2 weeks and measured on day 14 relative to control. The format is functional. The following applies: Calu-6, light or radiation study, 336 h, read-out: TGI. The method in brief: as §2

Series [11] deals with Mitogen-activated protein kinase 3 (Homo sapiens, UniProt P27361). Nature of the series: Inhibition of ERK1 phosphorylation in EGF-stimulated serum-starved human HUVEC cells by immunoblotting analysis. The format is cell-based.
Chain of Mitogen-activated protein kinase 3 (P27361 whole entry): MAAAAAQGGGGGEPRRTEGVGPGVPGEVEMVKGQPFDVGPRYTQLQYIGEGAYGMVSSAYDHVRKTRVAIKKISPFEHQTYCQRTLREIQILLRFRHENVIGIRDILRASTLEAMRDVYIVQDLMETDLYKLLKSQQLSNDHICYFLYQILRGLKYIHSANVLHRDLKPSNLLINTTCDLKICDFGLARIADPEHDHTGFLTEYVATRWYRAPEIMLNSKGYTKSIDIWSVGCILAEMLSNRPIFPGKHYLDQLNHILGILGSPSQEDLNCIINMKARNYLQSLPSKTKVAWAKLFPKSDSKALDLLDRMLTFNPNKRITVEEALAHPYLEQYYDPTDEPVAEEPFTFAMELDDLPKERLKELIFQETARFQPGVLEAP

As usually defined, the pIC50 is the IC50 on a negative log10 scale, so that one unit is a factor of ten. The half-life is the time needed for the level to fall by half in the phase considered. Low values mean fast loss, high ones slow loss. One may read the Tmax as the time at which the peak concentration occurs. With `COc1cc2nccc(Oc3ccc(NC(=O)Nc4cc(C)on4)c(Cl)c3)c2cc1OC` [TIVOZANIB], the pIC50 in [1] is […]. This molecule had a half-life in series [2] of 8.13 h. Also, the inhibition in vivo at 1 mg/kg was 98.5% in series [3], over 100% in series [8] and 99.2% in [10]. For the same molecule, in [4], the outcome was Active. The Activity in series [5] came to 78.2%; in series [9], 50.5%. Besides, the Tmax in series [6] was found to be 3.5 h; in series [7], 2.63 h. In series [11], the inhibition entry is “inactive”.
